How the values were obtained:
Veronica polita = experiment: Post-emergence herbicidal activity against Veronica polita assessed as plant growth inhibition at 75 g ai/ha; assay type: functional; conditions: read-out: GI
In short: (§1)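 Compounds formulated as 100 g/L emulsifiable concentrates in DMF with Tween-80 as emulsifier, then diluted with water. Sprayed post-emergence onto pot-grown plants in a greenhouse, with broadleaf weeds at the 2-leaf stage and grasses at the 1-leaf stage. Clay soil with 1.6% organic matter and CEC 12.1 […]; relative humidity about 50%. Rate (g ai/ha) = active ingredient ÷ pot surface area. Untreated and DMF + Tween-80 solvent controls.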

Eleusine indica = experiment: Post-emergence herbicidal activity against Eleusine indica assessed as plant growth inhibition at 75 g ai/ha; assay type: functional; conditions: read-out: GI; in short: as §1
Myosoton aquaticum = experiment: Post-emergence herbicidal activity against Myosoton aquaticum assessed as plant growth inhibition at 75 g ai/ha; assay type: functional; conditions: read-out: GI; in short: as §1
Brassica juncea [1] = experiment: Post-emergence herbicidal activity against Brassica juncea seedlings assessed as plant growth inhibition at 150 g ai/ha measured 15 days after compound treatment under greenhouse conditions; assay type: functional; conditions: 360 h, read-out: GI
[2] = Phytotoxicity against four-leaf stage Gossypium hirsutum (cotton) plants assessed as plant growth inhibition at 150 g ai/ha applied through spraying measured 30 days after compound treatment under greenhouse conditions; assay type: organism-based; conditions: in vivo, read-out: GI
Chenopodium album [3] = experiment: Post-emergence herbicidal activity against Chenopodium album seedlings assessed as plant growth inhibition at 75 g ai/ha measured 15 days after compound treatment under greenhouse conditions; assay type: functional; conditions: 360 h, read-out: GI
Senna tora = experiment: Post-emergence herbicidal activity against Senna tora assessed as plant growth inhibition at 75 g ai/ha; assay type: functional; conditions: read-out: GI; in short: as §1
[4] = Phytotoxicity against 4-leaf stage Triticum aestivum (wheat) plants assessed as plant growth inhibition at 150 g ai/ha applied through spraying measured 30 days after compound treatment under greenhouse conditions; assay type: organism-based; conditions: in vivo, read-out: GI
Echinochloa crus-galli [5] = experiment: Post emergence herbicidal activity against Echinochloa crus-galli (barnyard grass) seedlings assessed as plant growth inhibition at 75 g ai/ha measured 15 days after compound treatment under greenhouse conditions; assay type: functional; conditions: 360 h, read-out: GI
Amaranthus retroflexus [6] = experiment: Post emergence herbicidal activity against Amaranthus retroflexus seedlings assessed as plant growth inhibition at 150 g ai/ha measured 15 days after compound treatment under greenhouse conditions; assay type: functional; conditions: 360 h, read-out: GI
Commelina communis = experiment: Post-emergence herbicidal activity against Commelina communis (Asiatic dayflower) assessed as plant growth inhibition at 75 g ai/ha; assay type: functional; conditions: read-out: GI; in short: as §1
Ludwigia prostrata = experiment: Post-emergence herbicidal activity against Ludwigia prostrata assessed as plant growth inhibition at 75 g ai/ha; assay type: functional; conditions: read-out: GI; in short: as §1
Setaria faberi [7] = experiment: Post-emergence herbicidal activity against Setaria faberi (Giant Foxtail) seedlings assessed as plant growth inhibition at 75 g ai/ha measured 15 days after compound treatment under greenhouse conditions; assay type: functional; conditions: 360 h, read-out: GI
Chenopodium album [8] = experiment: Post-emergence herbicidal activity against Chenopodium album seedlings assessed as plant growth inhibition at 150 g ai/ha measured 15 days after compound treatment under greenhouse conditions; assay type: functional; conditions: 360 h, read-out: GI
Digitaria sanguinalis [9] = experiment: Post-emergence herbicidal activity against Digitaria sanguinalis (hairy crabgrass) seedlings assessed as plant growth inhibition at 37.5 g ai/ha measured 15 days after compound treatment under greenhouse conditions; assay type: functional; conditions: 360 h, read-out: GI
Polygonum humifusum = experiment: Post-emergence herbicidal activity against Polygonum humifusum assessed as plant growth inhibition at 75 g ai/ha; assay type: functional; conditions: read-out: GI; in short: as §1
Chenopodium album [10] = experiment: Post-emergence herbicidal activity against Chenopodium album seedlings assessed as plant growth inhibition at 37.5 g ai/ha measured 15 days after compound treatment under greenhouse conditions; assay type: functional; conditions: 360 h, read-out: GI
Cerastium arvense = experiment: Post-emergence herbicidal activity against Cerastium arvense assessed as plant growth inhibition at 75 g ai/ha; assay type: functional; conditions: read-out: GI; in short: as §1
[11] = Phytotoxicity against four-leaf stage Oryza sativa (rice) plants assessed as plant growth inhibition at 150 g ai/ha applied through spraying measured 30 days after compound treatment under greenhouse conditions; assay type: organism-based; conditions: in vivo, read-out: GI
Digitaria sanguinalis [12] = experiment: Post-emergence herbicidal activity against Digitaria sanguinalis (hairy crabgrass) seedlings assessed as plant growth inhibition at 150 g ai/ha measured 15 days after compound treatment under greenhouse conditions; assay type: functional; conditions: 360 h, read-out: GI
Echinochloa crus-galli [13] = experiment: Post emergence herbicidal activity against Echinochloa crus-galli (barnyard grass) seedlings assessed as plant growth inhibition at 37.5 g ai/ha measured 15 days after compound treatment under greenhouse conditions; assay type: functional; conditions: 360 h, read-out: GI
[14] = molecular target: T1, Protoporphyrinogen oxidase, chloroplastic (Nicotiana tabacum, UniProt O24163); experiment: Inhibition of Nicotiana tabacum (tobacco) recombinant PPO assessed as protoporphyrin IX formation at room temperature by fluorimetric assay
T1 sequence (O24163 whole entry): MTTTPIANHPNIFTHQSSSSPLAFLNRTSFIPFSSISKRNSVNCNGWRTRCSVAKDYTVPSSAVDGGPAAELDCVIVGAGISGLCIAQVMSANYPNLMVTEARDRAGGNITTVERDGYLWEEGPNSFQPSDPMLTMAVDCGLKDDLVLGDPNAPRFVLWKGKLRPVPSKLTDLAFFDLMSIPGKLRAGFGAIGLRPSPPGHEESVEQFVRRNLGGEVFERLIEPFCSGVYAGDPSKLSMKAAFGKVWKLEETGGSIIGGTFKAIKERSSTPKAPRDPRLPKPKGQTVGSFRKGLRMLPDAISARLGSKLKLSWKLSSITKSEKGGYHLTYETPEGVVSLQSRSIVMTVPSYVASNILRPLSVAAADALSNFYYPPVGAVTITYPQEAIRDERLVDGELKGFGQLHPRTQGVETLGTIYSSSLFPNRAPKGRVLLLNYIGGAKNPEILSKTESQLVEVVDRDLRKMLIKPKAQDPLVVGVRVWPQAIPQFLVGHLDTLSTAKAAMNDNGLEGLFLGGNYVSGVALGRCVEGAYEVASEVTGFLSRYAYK

Echinochloa crus-galli [15] = experiment: Post emergence herbicidal activity against Echinochloa crus-galli (barnyard grass) seedlings assessed as plant growth inhibition at 150 g ai/ha measured 15 days after compound treatment under greenhouse conditions; assay type: functional; conditions: 360 h, read-out: GI
[16] = Phytotoxicity against 4-leaf stage Glycine max (soybean) plants assessed as plant growth inhibition at 75 g ai/ha applied through spraying measured 30 days after compound treatment under greenhouse conditions; assay type: organism-based; conditions: in vivo, read-out: GI
Solanum nigrum = experiment: Post-emergence herbicidal activity against Solanum nigrum (black nightshade) assessed as plant growth inhibition at 75 g ai/ha; assay type: functional; conditions: read-out: GI; in short: as §1
Sonchus asper = experiment: Post-emergence herbicidal activity against Sonchus asper assessed as plant growth inhibition at 75 g ai/ha; assay type: functional; conditions: read-out: GI; in short: as §1
Amaranthus retroflexus [17] = experiment: Post emergence herbicidal activity against Amaranthus retroflexus seedlings assessed as plant growth inhibition at 75 g ai/ha measured 15 days after compound treatment under greenhouse conditions; assay type: functional; conditions: 360 h, read-out: GI
Setaria faberi [18] = experiment: Post-emergence herbicidal activity against Setaria faberi (Giant Foxtail) seedlings assessed as plant growth inhibition at 37.5 g ai/ha measured 15 days after compound treatment under greenhouse conditions; assay type: functional; conditions: 360 h, read-out: GI
[19] = Phytotoxicity against 4-leaf stage Glycine max (soybean) plants assessed as plant growth inhibition at 150 g ai/ha applied through spraying measured 30 days after compound treatment under greenhouse conditions; assay type: organism-based; conditions: in vivo, read-out: GI
Amaranthus spinosus = experiment: Post-emergence herbicidal activity against Amaranthus spinosus assessed as plant growth inhibition at 75 g ai/ha; assay type: functional; conditions: read-out: GI; in short: as §1
[20] = Phytotoxicity against four-leaf stage Zea mays cv. Anjou (maize) plants assessed as plant growth inhibition at 150 g ai/ha applied through spraying measured 30 days after compound treatment under greenhouse conditions; assay type: organism-based; conditions: in vivo, read-out: GI
Digitaria sanguinalis [21] = experiment: Post-emergence herbicidal activity against Digitaria sanguinalis (hairy crabgrass) seedlings assessed as plant growth inhibition at 75 g ai/ha measured 15 days after compound treatment under greenhouse conditions; assay type: functional; conditions: 360 h, read-out: GI
Alkekengi officinarum = experiment: Post-emergence herbicidal activity against Physalis alkekengi assessed as plant growth inhibition at 75 g ai/ha; assay type: functional; conditions: read-out: GI; in short: as §1
Brassica juncea [22] = experiment: Post-emergence herbicidal activity against Brassica juncea seedlings assessed as plant growth inhibition at 37.5 g ai/ha measured 15 days after compound treatment under greenhouse conditions; assay type: functional; conditions: 360 h, read-out: GI
Symphyotrichum subulatum = experiment: Post-emergence herbicidal activity against Symphyotrichum subulatum assessed as plant growth inhibition at 75 g ai/ha; assay type: functional; conditions: read-out: GI; in short: as §1
Phytolacca acinosa = experiment: Post-emergence herbicidal activity against Raddix phytolaccae assessed as plant growth inhibition at 75 g ai/ha; assay type: functional; conditions: read-out: GI; in short: as §1
Brassica juncea [23] = experiment: Post-emergence herbicidal activity against Brassica juncea seedlings assessed as plant growth inhibition at 75 g ai/ha measured 15 days after compound treatment under greenhouse conditions; assay type: functional; conditions: 360 h, read-out: GI
[24] = Phytotoxicity against four-leaf stage Brassica napus (oilseed rape) plants assessed as plant growth inhibition at 150 g ai/ha applied through spraying measured 30 days after compound treatment under greenhouse conditions; assay type: organism-based; conditions: in vivo, read-out: GI
Ammannia baccifera = experiment: Post-emergence herbicidal activity against Ammannia baccifera assessed as plant growth inhibition at 75 g ai/ha; assay type: functional; conditions: read-out: GI; in short: as §1
Boehmeria nivea = experiment: Post-emergence herbicidal activity against Boehmeria nivea assessed as plant growth inhibition at 75 g ai/ha; assay type: functional; conditions: read-out: GI; in short: as §1
Setaria faberi [25] = experiment: Post-emergence herbicidal activity against Setaria faberi (Giant Foxtail) seedlings assessed as plant growth inhibition at 150 g ai/ha measured 15 days after compound treatment under greenhouse conditions; assay type: functional; conditions: 360 h, read-out: GI
Capsella bursa-pastoris = experiment: Post-emergence herbicidal activity against Capsella bursa-pastoris assessed as plant growth inhibition at 75 g ai/ha; assay type: functional; conditions: read-out: GI; in short: as §1
Amaranthus retroflexus [26] = experiment: Post emergence herbicidal activity against Amaranthus retroflexus seedlings assessed as plant growth inhibition at 37.5 g ai/ha measured 15 days after compound treatment under greenhouse conditions; assay type: functional; conditions: 360 h, read-out: GI

With `Cc1nn(-c2cc(NS(C)(=O)=O)c(Cl)cc2Cl)c(=O)n1C(F)F` [SULFENTRAZONE] the inhibition of growth at 75 g/ha (Veronica polita) was 100%, the inhibition of growth at 75 g/ha (Eleusine indica) was 100% and the inhibition of growth at 75 g/ha (Myosoton aquaticum) was over 90%. For the same compound, the inhibition of growth at 150 g/ha (Brassica juncea [1]) was at least 90%, the inhibition at 720 h [2] was 100% and the inhibition of growth at 75 g/ha (Chenopodium album [3]) was at least 90%. It also gave an inhibition of growth at 75 g/ha (Senna tora) of over 90%, an inhibition at 720 h [4] of 20% and an inhibition of growth at 75 g/ha (Echinochloa crus-galli [5]) of at least 90%. It also gave an inhibition of growth at 150 g/ha (Amaranthus retroflexus [6]) of at least 90%, an inhibition of growth at 75 g/ha (Commelina communis) of 100% and an inhibition of growth at 75 g/ha (Ludwigia prostrata) of 100%. The inhibition of growth at 75 g/ha (Setaria faberi [7]) was 80%, the inhibition of growth at 150 g/ha (Chenopodium album [8]) was at least 90% and the inhibition of growth at 37.5 g/ha (Digitaria sanguinalis [9]) was under 50%. The inhibition of growth at 75 g/ha (Polygonum humifusum) was 100%, the inhibition of growth at 37.5 g/ha (Chenopodium album [10]) was 60% and the inhibition of growth at 75 g/ha (Cerastium arvense) was over 90%. The inhibition at 720 h [11] was 70%, the inhibition of growth at 150 g/ha (Digitaria sanguinalis [12]) was 60% and the inhibition of growth at 37.5 g/ha (Echinochloa crus-galli [13]) was 80%. The Ki [14] was 30 nM, the inhibition of growth at 150 g/ha (Echinochloa crus-galli [15]) was at least 90% and the inhibition at 720 h [16] was 10%. For the same compound, the inhibition of growth at 75 g/ha (Solanum nigrum) was 100%, the inhibition of growth at 75 g/ha (Sonchus asper) was 100% and the inhibition of growth at 75 g/ha (Amaranthus retroflexus [17]) was at least 90%. It also gave an inhibition of growth at 37.5 g/ha (Setaria faberi [18]) of 60%, an inhibition at 720 h [19] of 20% and an inhibition of growth at 75 g/ha (Amaranthus spinosus) of 100%. For the same compound, the inhibition at 720 h [20] was 70%, the inhibition of growth at 75 g/ha (Digitaria sanguinalis [21]) was 50% and the inhibition of growth at 75 g/ha (Alkekengi officinarum) was 100%. For the same compound, the inhibition of growth at 37.5 g/ha (Brassica juncea [22]) was 80%, the inhibition of growth at 75 g/ha (Symphyotrichum subulatum) was 100% and the inhibition of growth at 75 g/ha (Phytolacca acinosa) was 100%. It also gave an inhibition of growth at 75 g/ha (Brassica juncea [23]) of at least 90%, an inhibition at 720 h [24] of 100% and an inhibition of growth at 75 g/ha (Ammannia baccifera) of 100%. It also gave an inhibition of growth at 75 g/ha (Boehmeria nivea) of 100%, an inhibition of growth at 150 g/ha (Setaria faberi [25]) of at least 90% and an inhibition of growth at 75 g/ha (Capsella bursa-pastoris) of 100%. The inhibition of growth at 37.5 g/ha (Amaranthus retroflexus [26]) was 80%.

— ChEMBL document CHEMBL3046000, “Design and synthesis of 1-(benzothiazol-5-yl)-1H-1,2,4-triazol-5-ones as protoporphyrinogen oxidase inhibitors” (Bioorg Med Chem, 2013)
